The source made the active and inactive calls. No cut-off for these calls is given here.
Assays:
[1] = biological target: Glutamate NMDA receptor; Grin1/Grin2c (Rattus norvegicus, UniProt P35439+Q00961); assay: Agonist activity at rat GluN1/GluN2C NMDA receptor expressed in Xenopus oocytes measured after 4 days in presence of L-glutamte by two-electrode voltage-clamp recording assay; format: cell-based, Oocyte
Method in brief: (§1)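 Xenopus oocytes were injected with rat GluN1 and GluN2C or GluN2D cRNA (1:2) and recorded by TEVC 2–4 days later at −40 mV, room temperature, pH 7.4 HEPES/NaCl/BaCl2 saline. Concentration-response with 300 μM L-Glu present. NR means <5% response at the concentration given. DMSO ≤0.5%. 3–14 oocytes.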

[2] = biological target: T1, Glutamate NMDA receptor; Grin1/Grin2a (Rattus norvegicus) (UniProt P35439+Q00959); assay: Agonist activity at rat GluN1/GluN2A NMDA receptor expressed in Xenopus oocytes assessed as maximal relative efficacy measured after 4 days in presence of L-glutamte by two-electrode voltage-clamp recording assay relative to glycine; format: cell-based; details: Oocyte, time 4.0 day
Method in brief: (§2)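 Rat GluN1 plus GluN2A or GluN2B cRNA (1:2) in Xenopus oocytes. TEVC at −40 mV, room temperature, 2–4 days post-injection. Bath: 90 mM NaCl, 1 mM KCl, 10 mM HEPES, 0.5 mM BaCl2, 0.01 mM EDTA, pH 7.4. Oocytes were BAPTA-injected before recording. Agonist applied with 300 μM L-Glu throughout. […] NR means <5% response at the stated concentration. 3–14 oocytes.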

[3] = biological target: T2, Glutamate NMDA receptor; Grin1/Grin2b (Rattus norvegicus) (UniProt P35439+Q00960); assay: Agonist activity at rat GluN1/GluN2B NMDA receptor expressed in Xenopus oocytes assessed as maximal relative efficacy measured at 300 uM after 4 days in presence of L-glutamte by two-electrode voltage-clamp recording assay relative to glycine; format: cell-based; details: Oocyte, time 4.0 day; method in brief: as §2
[4] = biological target: Ionotropic glutamate receptor NMDA 1/2D (Rattus norvegicus, UniProt P35439+Q62645); assay: Agonist activity at rat GluN1/GluN2D NMDA receptor expressed in Xenopus oocytes measured after 4 days in presence of L-glutamte by two-electrode voltage-clamp recording assay; format: cell-based, Oocyte; method in brief: as §1
[5] = biological target: T3, Ionotropic glutamate receptor NMDA 1/2D (Rattus norvegicus) (UniProt P35439+Q62645); assay: Agonist activity at rat GluN1/GluN2D NMDA receptor expressed in Xenopus oocytes assessed as maximal relative efficacy measured after 4 days in presence of L-glutamte by two-electrode voltage-clamp recording assay relative to glycine; format: cell-based; details: Oocyte, time 4.0 day
Method in brief: as §1, with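 “present. […]” for “present.”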

[6] = biological target: Glutamate NMDA receptor; Grin1/Grin2a (Rattus norvegicus, UniProt P35439+Q00959); assay: Agonist activity at rat GluN1/GluN2A NMDA receptor expressed in Xenopus oocytes measured after 4 days in presence of L-glutamte by two-electrode voltage-clamp recording assay; format: cell-based, Oocyte
Method in brief: (§3)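 Rat GluN1 plus GluN2A or GluN2B cRNA (1:2) in Xenopus oocytes. TEVC at −40 mV, room temperature, 2–4 days post-injection. Bath: 90 mM NaCl, 1 mM KCl, 10 mM HEPES, 0.5 mM BaCl2, 0.01 mM EDTA, pH 7.4. Oocytes were BAPTA-injected before recording. Agonist applied with 300 μM L-Glu throughout. NR means <5% response at the stated concentration. 3–14 oocytes.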

[7] = biological target: Glutamate NMDA receptor; Grin1/Grin2c (Rattus norvegicus) (UniProt P35439+Q00961); assay: Agonist activity at rat GluN1/GluN2C NMDA receptor expressed in Xenopus oocytes assessed as maximal relative efficacy measured after 4 days in presence of L-glutamte by two-electrode voltage-clamp recording assay relative to glycine; format: cell-based; details: Oocyte, time 4.0 day
Method in brief: as §1, with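 “present. […]” for “present.”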

[8] = biological target: T1, Glutamate NMDA receptor; Grin1/Grin2a (Rattus norvegicus); assay: Agonist activity at rat GluN1/GluN2A NMDA receptor expressed in Xenopus oocytes assessed as maximal relative efficacy measured at 30 uM after 4 days in presence of L-glutamte by two-electrode voltage-clamp recording assay relative to glycine; format: cell-based; details: Oocyte, time 4.0 day; method in brief: as §2
[9] = biological target: T2, Glutamate NMDA receptor; Grin1/Grin2b (Rattus norvegicus); assay: Agonist activity at rat GluN1/GluN2B NMDA receptor expressed in Xenopus oocytes assessed as maximal relative efficacy measured at 30 uM after 4 days in presence of L-glutamte by two-electrode voltage-clamp recording assay relative to glycine; format: cell-based; details: Oocyte, time 4.0 day; method in brief: as §2
[10] = biological target: T3, Ionotropic glutamate receptor NMDA 1/2D (Rattus norvegicus); assay: Agonist activity at rat GluN1/GluN2D NMDA receptor expressed in Xenopus oocytes assessed as maximal relative efficacy measured at 30 uM after 4 days in presence of L-glutamte by two-electrode voltage-clamp recording assay relative to glycine; format: cell-based; details: Oocyte, time 4.0 day
Method in brief: as §1, with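 “present. […]” for “present.”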

[11] = biological target: T2, Glutamate NMDA receptor; Grin1/Grin2b (Rattus norvegicus); assay: Agonist activity at rat GluN1/GluN2B NMDA receptor expressed in Xenopus oocytes assessed as maximal relative efficacy measured after 4 days in presence of L-glutamte by two-electrode voltage-clamp recording assay relative to glycine; format: cell-based; details: Oocyte, filed as agonist, time 4.0 day; method in brief: as §2
[12] = biological target: T3, Ionotropic glutamate receptor NMDA 1/2D (Rattus norvegicus); assay: Agonist activity at rat GluN1/GluN2D NMDA receptor expressed in Xenopus oocytes assessed as maximal relative efficacy measured at 100 uM after 4 days in presence of L-glutamte by two-electrode voltage-clamp recording assay relative to glycine; format: cell-based; details: Oocyte, time 4.0 day
Method in brief: as §1, with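 “present. […]” for “present.”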

[13] = biological target: T2, Glutamate NMDA receptor; Grin1/Grin2b (Rattus norvegicus); assay: Agonist activity at rat GluN1/GluN2B NMDA receptor expressed in Xenopus oocytes assessed as maximal relative efficacy measured at 100 uM after 4 days in presence of L-glutamte by two-electrode voltage-clamp recording assay relative to glycine; format: cell-based; details: Oocyte, time 4.0 day; method in brief: as §2
Oocyte [14] = assay: Agonist activity at mutant GluN1 F484A/T518 mutant//GluN3A NMDA receptor (unknown origin) expressed in Xenopus oocytes measured after 4 days in presence of glycine by two-electrode voltage-clamp recording assay; format: cell-based; details: Homo sapiens, time 4.0 day
Oocyte [15] = assay: Agonist activity at mutant GluN1 F484A/T518 mutant//GluN3B NMDA receptor (unknown origin) expressed in Xenopus oocytes measured after 4 days in presence of glycine by two-electrode voltage-clamp recording assay; format: cell-based; details: Homo sapiens, time 4.0 day
Oocyte [16] = assay: Agonist activity at recombinant GluN1a/GluN2B NMDA receptor (unknown origin) expressed in Xenopus oocytes assessed as inhibition of glycine-induced activation of current measured at 10 uM after 4 days in presence of L-glutamte by two-electrode voltage-clamp recording assay; format: cell-based; details: Homo sapiens, filed as agonist, time 4.0 day
Method in brief: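 Oocytes expressing GluN1/2B were BAPTA-injected and held under two-electrode voltage clamp in continuous 300 μM L-Glu. […] Values are mean ± SEM from 12 oocytes.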

[17] = Binding affinity at recombinant GluN1a/GluN2B NMDA receptor (unknown origin) expressed in Xenopus oocytes measured after 4 days in presence of L-glutamte by two-electrode voltage-clamp recording assay; format: cell-based, Homo sapiens; details: oocyte
[18] = biological target: Glutamate NMDA receptor; Grin1/Grin2b (Rattus norvegicus, UniProt P35439+Q00960); assay: Agonist activity at rat GluN1/GluN2B NMDA receptor expressed in Xenopus oocytes measured after 4 days in presence of L-glutamte by two-electrode voltage-clamp recording assay; format: cell-based, Oocyte; method in brief: as §3
[19] = biological target: T1, Glutamate NMDA receptor; Grin1/Grin2a (Rattus norvegicus); assay: Agonist activity at rat GluN1/GluN2A NMDA receptor expressed in Xenopus oocytes assessed as maximal relative efficacy measured at 300 uM after 4 days in presence of L-glutamte by two-electrode voltage-clamp recording assay relative to glycine; format: cell-based; details: Oocyte, time 4.0 day; method in brief: as §2
[20] = biological target: T3, Ionotropic glutamate receptor NMDA 1/2D (Rattus norvegicus); assay: Agonist activity at rat GluN1/GluN2D NMDA receptor expressed in Xenopus oocytes assessed as maximal relative efficacy measured at 300 uM after 4 days in presence of L-glutamte by two-electrode voltage-clamp recording assay relative to glycine; format: cell-based; details: Oocyte, time 4.0 day
Method in brief: as §1, with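 “present. […]” for “present.”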

[21] = biological target: T2, Glutamate NMDA receptor; Grin1/Grin2b (Rattus norvegicus); assay: Agonist activity at rat GluN1/GluN2B NMDA receptor expressed in Xenopus oocytes assessed as maximal relative efficacy measured at 10 uM after 4 days in presence of L-glutamte by two-electrode voltage-clamp recording assay relative to glycine; format: cell-based; details: Oocyte, time 4.0 day; method in brief: as §2

| Compound | EC50 [1] [nM] | Rmax [2] [%] | Rmax [3] [%] | EC50 [4] [nM] | Rmax [5] [%] | EC50 [6] [nM] | Rmax ([7]; filed as agonist) [%] | Rmax [7] [%] | Rmax [13] [%] | also measured |
| --- | --- | --- | --- | --- | --- | --- | --- | --- | --- | --- |
| N[C@H](CNC(=O)c1ccc(-c2ccccc2)o1)C(=O)O | 2900 | 22 | < 5 | 4300 | 16 | 4800 | 77 |  |  |  |
| N[C@H](CNC(=O)c1ccc(-c2ccccc2/C=C/c2ccccc2)o1)C(=O)O | 5800 |  |  |  |  |  |  | 16 |  | Rmax [8]: < 5%; Rmax [9]: < 5%; Rmax [10]: < 5% |
| N[C@H](CO)C(=O)O |  |  |  |  |  |  | 111 |  |  | Rmax ([2]; filed as agonist): 96%; Rmax ([5]; filed as agonist): 93%; Rmax [11]: 100% |
| COCc1ccccc1-c1ccc(C(=O)NC[C@@H](N)C(=O)O)o1 | 1600 | 32 | < 5 | 3200 | 11 | 3100 | 114 |  |  |  |
| N[C@H](CNC(=O)c1ccc(-c2cccc(Cl)c2)o1)C(=O)O | 1300 | 27 | < 5 | 5000 | 38 | 4900 | 68 |  |  |  |
| COc1ccc(-c2ccc(C(=O)NC[C@@H](N)C(=O)O)o2)cc1 | 1300 |  |  |  |  |  |  | 26 | < 5 | Rmax [12]: < 5% |
| N[C@H](CNC(=O)c1ccc(-c2cccc(C(F)(F)F)c2)o1)C(=O)O | 1800 | 17 | < 5 | 7700 | 35 | 6600 |  | 36 |  |  |
| N[C@H](CNC(=O)c1ccc(-c2cccc3c2OCCO3)o1)C(=O)O | 3900 |  | < 5 |  |  |  |  | 17 |  |  |
| N[C@H](CNC(=O)c1ccc(-c2ccc(Cl)cc2)o1)C(=O)O | 1700 | 14 |  |  |  | 4300 | 44 |  | < 5 | Rmax [12]: < 5% |
| N[C@H](CNC(=O)c1ccc(-c2ccccc2/C=C/c2cccc(F)c2)o1)C(=O)O | 750 |  |  |  |  |  |  | 22 | < 5 |  |
| N[C@H](CNC(=O)c1ccc(-c2ccc(Cl)c(Cl)c2)o1)C(=O)O | 4200 | 20 | < 5 | 31000 | 24 | 23000 | 74 |  |  |  |
| N[C@H](CNC(=O)c1ccc(-c2ccccc2OCc2ccccc2)o1)C(=O)O | 4000 |  | < 5 |  |  |  | 157 |  |  | Rmax [19]: < 5% |
| CN(C)S(=O)(=O)c1ccccc1-c1ccc(C(=O)NC[C@@H](N)C(=O)O)o1 | 4800 | 22 | < 5 |  |  | 10000 | 119 |  |  | Rmax [20]: < 5% |

The remaining compounds from weak to strong by EC50 [1], led by results:

| EC50 [1] [nM] | Rmax [2] [%] | Rmax [3] [%] | EC50 [4] [nM] | Rmax [5] [%] | EC50 [6] [nM] | Rmax ([7]; filed as agonist) [%] | Rmax [7] [%] | Rmax [13] [%] | Compound | also measured |
| --- | --- | --- | --- | --- | --- | --- | --- | --- | --- | --- |
| 140 |  |  | 260 | 17 | 220 | 103 |  |  | Cc1ccccc1-c1ccc(C(=O)NC[C@@H](N)C(=O)O)o1 | Rmax [21]: < 5%; Rmax ([2]; filed as agonist): 58% |
| 120 | 38 | < 5 | 270 | 11 | 260 | 70 |  |  | N[C@H](CNC(=O)c1ccc(-c2ccccc2Cl)o1)C(=O)O |  |
| 110 | 29 | < 5 | 230 | 12 | 180 | 53 |  |  | N[C@H](CNC(=O)c1ccc(-c2cccc3ccccc23)o1)C(=O)O |  |
| 74 |  |  |  |  |  |  | 28 | < 5 | N[C@H](CNC(=O)c1ccc(-c2ccc(Cl)cc2[N+](=O)[O-])o1)C(=O)O | inhibition (Oocyte [14]): inactive; inhibition (Oocyte [15]): inactive; inhibition (Oocyte [16]): 57%; Rmax [12]: < 5%; Ki [17]: 100 nM; IC50 [18]: 10000 nM |
| 40 | 24 |  |  |  | 130 |  | 36 | < 5 | N[C@H](CNC(=O)c1ccc(-c2ccccc2C(F)(F)F)o1)C(=O)O | Rmax [12]: < 5% |
| 36 | 34 |  | 80 | 9 | 53 | 49 |  | < 5 | N[C@H](CNC(=O)c1ccc(-c2ccccc2Br)o1)C(=O)O |  |
